In ChEMBL document CHEMBL1123482, “Synthesis and dopaminergic activity of some halogenated mono- and dihydroxylated 2-aminotetralins” (1986):
The source made the active and inactive calls. The rule behind the calls is not given here.

Assays:
[1] = biological target: D(2) dopamine receptor (Bos taurus) (UniProt P20288); assay: Affinity for Dopamine receptor D2 was evaluated from the ability to displace [3H]spiroperidol from homogenized bovine pituitary
Outline: (§1)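 Bovine anterior pituitary homogenate with [3H]spiroperidol ~0.25 nM. Screened at 10^-5 and 10^-7 M; where displacement was 50% or more, IC50 was determined. KBind = IC50/(1 + L/KD), spiroperidol KD 0.3 nM.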

[2] = biological target: D(1A) dopamine receptor (Rattus norvegicus) (UniProt P18901); assay: Affinity for Dopamine receptor D1 binding sites was evaluated in a test involving displacement of [3H]- fenoldopam in rat striatum; format: tissue-based
Sequence of D(1A) dopamine receptor (Rattus norvegicus) (P18901 whole entry, the tested form may be a part): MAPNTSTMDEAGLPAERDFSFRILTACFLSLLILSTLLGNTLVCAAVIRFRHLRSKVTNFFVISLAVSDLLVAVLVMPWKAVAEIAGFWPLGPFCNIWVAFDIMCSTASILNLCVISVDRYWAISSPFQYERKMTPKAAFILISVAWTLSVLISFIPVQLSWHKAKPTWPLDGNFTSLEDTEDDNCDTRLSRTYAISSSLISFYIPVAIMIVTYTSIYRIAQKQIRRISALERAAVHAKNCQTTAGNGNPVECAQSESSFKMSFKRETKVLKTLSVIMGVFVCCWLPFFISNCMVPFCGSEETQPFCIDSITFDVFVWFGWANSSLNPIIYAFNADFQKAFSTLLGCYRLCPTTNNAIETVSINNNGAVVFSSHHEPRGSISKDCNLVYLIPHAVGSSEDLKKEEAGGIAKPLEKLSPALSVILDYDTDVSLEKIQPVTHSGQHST

[3] = biological target: D(1A) dopamine receptor (Rattus norvegicus) (UniProt P18901); assay: Stimulation of dopamine-sensitive rat caudate adenylate cyclase or antagonism of dopamine stimulus as measure of D1 efficacy; No stimulation; format: functional
[4] = biological target: D(1A) dopamine receptor (Rattus norvegicus) (UniProt P18901); assay: The ability of a compound to stimulate dopamine-sensitive rat caudate adenylate cyclase or to antagonise the stimulant of dopamine was used as measure of D1 efficacy; format: functional
Oryctolagus cuniculus [5] = species on record: Oryctolagus cuniculus; assay: The D2 efficacy was evaluated in isolated perfused rabbit ear artery test; format: functional; conditions: read-out: ED50 (the source's name)
Outline: (§2)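 Isolated perfused rabbit ear artery given brief intermittent nerve stimulation; concentration-dependent inhibition of the constrictor response measured. EC50 is the concentration giving 50% inhibition of constriction. Antagonist KB values for (S)-sulpiride determined by the Furchgott method, in nM.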

Oryctolagus cuniculus [6] = species on record: Oryctolagus cuniculus; assay: The D2 efficacy was evaluated in isolated perfused rabbit ear artery test; No response at 1 uM; format: functional; outline: as §2
[7] = biological target: D(2) dopamine receptor (Bos taurus) (UniProt P20288); assay: Affinity for Dopamine receptor D2 was evaluated from the ability to displace [3H]spiroperidol from homogenized bovine uM; conditions: concentration not given here; outline: as §1

Sequence of D(2) dopamine receptor (Bos taurus) (P20288 whole entry): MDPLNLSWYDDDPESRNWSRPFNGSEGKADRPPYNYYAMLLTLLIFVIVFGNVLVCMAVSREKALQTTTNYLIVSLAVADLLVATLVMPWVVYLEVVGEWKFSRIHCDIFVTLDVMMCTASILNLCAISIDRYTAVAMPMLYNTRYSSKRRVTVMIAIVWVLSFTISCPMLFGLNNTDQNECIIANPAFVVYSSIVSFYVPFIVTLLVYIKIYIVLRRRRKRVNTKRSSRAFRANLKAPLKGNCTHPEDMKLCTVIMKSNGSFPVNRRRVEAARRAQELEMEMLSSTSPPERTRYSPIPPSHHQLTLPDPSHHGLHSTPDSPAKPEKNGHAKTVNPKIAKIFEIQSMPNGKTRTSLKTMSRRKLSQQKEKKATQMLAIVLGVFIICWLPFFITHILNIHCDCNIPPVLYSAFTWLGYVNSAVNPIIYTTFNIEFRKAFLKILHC

SMILES | K Bind [1] [µM] | K Bind [2] [µM] | ED50 [3] | ED50 [4] [nM] | EC50 (Oryctolagus cuniculus [5]) [nM] | ED50 (Oryctolagus cuniculus [6]) | inhibition [7] [%]
CCCN(CCC)C1CCc2c(ccc(O)c2Cl)C1 (stereo not drawn) | 0.85 | 2.25 |  |  |  |  | 
CCCN(CCc1ccc(O)cc1)C1CCc2cc(O)c(O)c(Cl)c2C1 (stereo not drawn) | 0.033 | 0.27 |  |  |  |  | 
CCCN(CCC)C1CCc2cc(Cl)c(O)c(Cl)c2C1 (stereo not drawn) | 10.4 | > 10 | inactive |  |  |  | 
NC1CCc2cc(O)c(O)c(Cl)c2C1 (stereo not drawn) | 3.16 | 0.043 |  | 1400 | 536000 |  | 
NC1CCc2c(cc(O)c(O)c2F)C1 (stereo not drawn) | 0.52 | 0.074 |  | 1600 |  |  | 
CN(C)C1CCc2cc(O)c(Cl)cc2C1 (stereo not drawn) | 0.09 | 2.3 | inactive |  |  |  | 
NC1CCc2cc(F)c(O)cc2C1 (stereo not drawn) | 0.66 | 0.37 |  |  |  |  | 
NC1CCc2cc(Cl)c(O)cc2C1 (stereo not drawn) | 1.05 | 1.44 | inactive |  |  | inactive | 
CCCN(CCC)C1CCc2cc(O)c(Cl)cc2C1 (stereo not drawn) | 0.9 | 8.23 | inactive |  |  |  | 
CN(C)C1CCc2cc(Cl)c(O)cc2C1 (stereo not drawn) | 1.55 | 2.63 | inactive |  |  |  | 
CN(C)C1CCc2cc(Cl)c(O)c(Cl)c2C1 (stereo not drawn) |  | > 20 |  |  |  |  | 29
CN(C)C1CCc2cc(F)c(O)cc2C1 (stereo not drawn) | 0.47 | 0.76 |  |  |  |  | 
NC1CCc2cc(O)c(O)cc2C1 (stereo not drawn) | 0.21 | 0.07 |  | 2700 |  |  | 
CCCN(CCC)CC1CCc2cc(F)c(O)cc2C1 (stereo not drawn) | 14.1 | > 50 |  |  |  |  | 
CCCN(CCC)C1CCc2cc(F)c(O)cc2C1 (stereo not drawn) | 0.43 | 1.74 |  |  |  |  | 
Oc1ccc(CCNC2CCc3cc(O)c(O)c(Cl)c3C2)cc1 (stereo not drawn) | 0.41 | 0.145 |  |  |  |  | 
NC1CCc2c(ccc(O)c2Cl)C1 (stereo not drawn) | 11.6 | > 10 |  |  |  |  | 
NC1CCc2cc(O)c(Cl)cc2C1 (stereo not drawn) | 4.47 | 1.97 | inactive |  |  |  | 
CCCN(CCC)C1CCc2cc(Cl)c(O)cc2C1 (stereo not drawn) | 1.63 | 4.71 | inactive |  |  |  | 
NC1CCc2c(cc(O)c(O)c2Cl)C1 (stereo not drawn) | 0.47 | 0.84 | inactive |  |  |  | 
NC1CCc2cc(Cl)c(O)c(Cl)c2C1 (stereo not drawn) |  | 2.97 |  |  |  |  | 30
NCCc1ccc(O)c(O)c1 |  |  |  | 3500 |  |  | 
CCCN(CCC)C1CCc2cc(O)c(O)c(Cl)c2C1 (stereo not drawn) | 0.24 | 0.62 |  |  |  |  | 
CN(C)C1CCc2c(ccc(O)c2Cl)C1 (stereo not drawn) | 3.5 | 5.95 |  |  |  |  | 
NC1CCc2cc(O)c(O)c(F)c2C1 (stereo not drawn) | 1.27 | 0.062 |  | 2200 |  |  | 
